From ChEMBL document CHEMBL4689842, “EUbOPEN Chemogenomics Library wave 1” (2021)

Tested on: HEK-293T
Experiment: Multiplex assay against HEK293T;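 for Population Tubulin-Different-Phenotype (%): share of the cells with healthy nuclei that show this phenotype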
Format: toxicity, cell-based
Conditions: human
Method in brief: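 Cells were classed with CellPathfinder machine-learning gating, first as Hoechst high-intensity objects or normal cells, then (normal cells) as healthy, pyknosed or fragmented nuclei, and finally (pyknosed cells) as mitotic or apoptotic. Staining of live cells at seeding used Hoechst33342, BioTracker Green Microtubule Cytoskeleton Dye, MitoTracker Red and Annexin V Alexa Fluor 680, with imaging on a CQ1 microscope at 37°C and 5% CO2 after compound addition. Tubulin, mitochondrial-mass and membrane-permeability phenotypes are per cents of healthy-nucleus cells.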

[1] = 12 h, 1 µM, compound concentration 1 uM, replicate 1
[2] = 12 h, 1 µM, compound concentration 1 uM, replicate 2
[3] = 12 h, 10 µM, compound concentration 10 uM, replicate 1
[4] = 12 h, 10 µM, compound concentration 10 uM, replicate 2
[5] = 24 h, 1 µM, compound concentration 1 uM, replicate 1
[6] = 24 h, 1 µM, compound concentration 1 uM, replicate 2
[7] = 24 h, 10 µM, compound concentration 10 uM, replicate 1
[8] = 24 h, 10 µM, compound concentration 10 uM, replicate 2

## COc1cc2ncnc(Nc3ccc(F)c(Cl)c3)c2cc1NC(=O)/C=C/CN1CCCCC1 [DACOMITINIB ANHYDROUS]
[1]
  Population Apoptotic (%): 34%
  Population Fragmented Nuclei (%): 28%
  Population Healthy Nuclei (%): 32%
  Population Hoechst High Intensity Objects (%): 24%
  Population Membrane Permeable-Phenotype (%): 18%
  Population Mitochondria Different-Phenotype (%): 41%
  Population Mitotic Cells (%): 65%
  Population Normal (%): 75%
  Population Pyknosed Nuclei (%): 38%
  Population Tubulin-Different-Phenotype (%): 72%
  Total Cell Count: 554
[2]
  Population Apoptotic (%): 13%
  Population Fragmented Nuclei (%): 5%
  Population Healthy Nuclei (%): 83%
  Population Hoechst High Intensity Objects (%): 4%
  Population Membrane Permeable-Phenotype (%): 7%
  Population Mitochondria Different-Phenotype (%): 36%
  Population Mitotic Cells (%): 86%
  Population Normal (%): 95%
  Population Pyknosed Nuclei (%): 10%
  Population Tubulin-Different-Phenotype (%): 66%
  Total Cell Count: 1314
[3]
  Population Apoptotic (%): 14%
  Population Fragmented Nuclei (%): 14%
  Population Healthy Nuclei (%): 69%
  Population Hoechst High Intensity Objects (%): 12%
  Population Membrane Permeable-Phenotype (%): 4%
  Population Mitochondria Different-Phenotype (%): 6%
  Population Mitotic Cells (%): 85%
  Population Normal (%): 87%
  Population Pyknosed Nuclei (%): 15%
  Population Tubulin-Different-Phenotype (%): 5%
  Total Cell Count: 670
[4]
  Population Apoptotic (%): 12%
  Population Fragmented Nuclei (%): 5%
  Population Healthy Nuclei (%): 89%
  Population Hoechst High Intensity Objects (%): 2%
  Population Membrane Permeable-Phenotype (%): 2%
  Population Mitochondria Different-Phenotype (%): 11%
  Population Mitotic Cells (%): 87%
  Population Normal (%): 97%
  Population Pyknosed Nuclei (%): 5%
  Population Tubulin-Different-Phenotype (%): 6%
  Total Cell Count: 1444
[5]
  Population Apoptotic (%): 39%
  Population Fragmented Nuclei (%): 27%
  Population Healthy Nuclei (%): 34%
  Population Hoechst High Intensity Objects (%): 22%
  Population Membrane Permeable-Phenotype (%): 9%
  Population Mitochondria Different-Phenotype (%): 63%
  Population Mitotic Cells (%): 60%
  Population Normal (%): 77%
  Population Pyknosed Nuclei (%): 37%
  Population Tubulin-Different-Phenotype (%): 73%
  Total Cell Count: 532
[6]
  Population Apoptotic (%): 6%
  Population Fragmented Nuclei (%): 16%
  Population Healthy Nuclei (%): 79%
  Population Hoechst High Intensity Objects (%): 3%
  Population Membrane Permeable-Phenotype (%): 6%
  Population Mitochondria Different-Phenotype (%): 13%
  Population Mitotic Cells (%): 93%
  Population Normal (%): 96%
  Population Pyknosed Nuclei (%): 4%
  Population Tubulin-Different-Phenotype (%): 54%
  Total Cell Count: 1906
[7]
  Population Apoptotic (%): 18%
  Population Fragmented Nuclei (%): 11%
  Population Healthy Nuclei (%): 79%
  Population Hoechst High Intensity Objects (%): 6%
  Population Membrane Permeable-Phenotype (%): 10%
  Population Mitochondria Different-Phenotype (%): 3%
  Population Mitotic Cells (%): 81%
  Population Normal (%): 94%
  Population Pyknosed Nuclei (%): 9%
  Population Tubulin-Different-Phenotype (%): 10%
  Total Cell Count: 800
[8]
  Population Apoptotic (%): 4%
  Population Fragmented Nuclei (%): 18%
  Population Healthy Nuclei (%): 78%
  Population Hoechst High Intensity Objects (%): 2%
  Population Membrane Permeable-Phenotype (%): 4%
  Population Mitochondria Different-Phenotype (%): 1%
  Population Mitotic Cells (%): 95%
  Population Normal (%): 97%
  Population Pyknosed Nuclei (%): 2%
  Population Tubulin-Different-Phenotype (%): 5%
  Total Cell Count: 2468
